Reference: ChEMBL document CHEMBL1811825, “Synthesis and antiviral evaluation of 9-(S)-[3-alkoxy-2-(phosphonomethoxy)propyl]nucleoside alkoxyalkyl esters: inhibitors of hepatitis C virus and HIV-1 replication” (Bioorg Med Chem, 2011)

What was measured:
[1] = system: MT2; test: Cytotoxicity against human MT2 cells after 72 hrs by propidium iodide staining-based flow cytometry; assay type: cell-based; settings: mt2, 72 h
[2] = system: Human immunodeficiency virus 1; test: Antiviral activity against HIV-1 LAI infected in human MT2 cells assessed as p24 antigen production after 4 days by ELISA; assay type: functional, organism-based; settings: Human immunodeficiency virus 1, LAI, MT2, 96 h
Summary of the method: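 MT-2 cells in RPMI 1640 with 10% FBS, 10 mM HEPES, penicillin/streptomycin, inoculated with HIV-1 LAI at MOI 0.001 TCID50/cell; threefold serial drug dilutions, three wells each.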

[3] = Cytotoxicity against human Huh7.5.1 cells by fluorescent cell viability assay; assay type: cell-based, Huh-7
[4] = Selectivity index, ratio of CC50 for human Huh7.5.1 cells to EC50 for HCV genotype1b in human Huh-7.5.1 cells; assay type: functional, Huh-7
[5] = Selectivity index, ratio of CC50 for human MT2 cells to EC50 for HIV-1 LAI infected in human MT2 cells; assay type: toxicity, cell-based; settings: read-out: Ratio CC50/EC50
[6] = Selectivity index, ratio of CC50 for human Huh7.5.1 cells to EC50 for HCV JFH-1 in human Huh-7.5.1 cells; assay type: functional, Huh-7
[7] = system: Hepatitis C virus; test: Antiviral activity against HCV JFH-1 infected in human Huh-7.5.1 cells after 48 to 72 hrs by luciferase reporter assay; assay type: functional, organism-based, Hepacivirus hominis; settings: JFH-1, Huh-7.5.1
[8] = system: Hepatitis C virus; test: Antiviral activity against Hepatitis C virus genotype 1b infected in human Huh-7.5.1 cells after 48 to 72 hrs by luciferase reporter assay; assay type: functional, organism-based, Hepacivirus hominis
[9] = system: Human alphaherpesvirus 1; test: Antiviral activity against Human herpesvirus 1 infected in human HFF cells after 3 days by Plaque reduction assay; assay type: functional, organism-based; settings: Human alphaherpesvirus 1, HFF, 72 h
[10] = system: Human betaherpesvirus 5; test: Antiviral activity against Human cytomegalovirus infected in human HFF cells after 8 days by Plaque reduction assay; assay type: functional, organism-based; settings: Human betaherpesvirus 5, HFF, 192 h
[11] = system: Cowpox virus; test: Antiviral activity against Cowpox virus infected in human HFF cells after 3 days by Plaque reduction assay; assay type: functional, organism-based; settings: 72 h
[12] = system: Vaccinia virus; test: Antiviral activity against Vaccinia virus infected in human HFF cells after 3 days by Plaque reduction assay; assay type: functional, organism-based; settings: Orthopoxvirus vaccinia, 72 h

Q: Which results are given for CCCCCCCCCCCCCCCCCCOCCOP(=O)([O-])CO[C@@H](COC)Cn1cnc2c(=O)[nH]c(N)nc21.[Na+]?
A: CC50 [1]: 44 µM; EC50 [2]: < 1e-05 µM; CC50 ([3]; Huh7.5.1 cells): > 150 µM; Ratio CC50/EC50 [4]: >11.9; selectivity ratio [5]: > 4.4e+06; Ratio CC50/EC50 [6]: >12.1; EC50 [7]: 12.4 µM; EC50 [8]: 12.6 µM

Q: For CCCCCCCCCCCCCCCCCCOCCOP(=O)(O)CO[C@H](COC)Cn1cnc2c(N)nc(N)nc21, which CC50 [1] is on record?
A: 18 µM

Q: And the EC50 [2]?
A: 0.23 µM

Q: What about the CC50 ([3]; huh-7) of the same compound?
A: 99 µM

Q: And the EC50 [7]?
A: 21.4 µM

Q: And the EC50 [8]?
A: 20.1 µM

Q: Which results are given for CCCCCCCCCCCCCCCCCCOCCOP(=O)([O-])CO[C@H](COC)Cn1cnc2c(=O)[nH]c(N)nc21.[Na+]?
A: CC50 [1]: 25 µM; EC50 [2]: 0.2 µM; CC50 ([3]; Huh7.5.1 cells): > 150 µM; Ratio CC50/EC50 [4]: >18.2; selectivity ratio [5]: 125; Ratio CC50/EC50 [6]: >14; EC50 [7]: 10.7 µM; EC50 [8]: 8.26 µM

Q: Which CC50 [1] does the source give for CCCCCCCCCCCCCCCCCCOCCOP(=O)(O)CO[C@H](COC)Cn1ccc(N)nc1=O here?
A: 60.7 µM

Q: And the EC50 [2]?
A: 12.7 µM

Q: And the CC50 ([3]; Huh7.5.1 cells)?
A: > 150 µM

Q: What about the selectivity ratio [5] of the same compound?
A: 4.8

Q: And the EC50 [7]?
A: > 150 µM

Q: What about the EC50 [8] of the same compound?
A: > 150 µM

Q: For CCCCCCCCCCCCCCCCOCCCOP(=O)(O)CO[C@H](COC)Cn1cnc2c(=O)[nH]c(N)nc21, which CC50 [1] is on record?
A: 29.3 µM

Q: What about the EC50 [2] of the same compound?
A: 2.03 µM

Q: And the CC50 ([3]; Huh7.5.1 cells)?
A: > 150 µM

Q: What about the EC50 [7] of the same compound?
A: 24.8 µM

Q: And the EC50 [8]?
A: 22 µM

Q: With CCCCCCCCCCCCCCCCOCCCOP(=O)([O-])COC(COCC)Cn1cnc2c(N)nc(N)nc21.[Na+] (racemic) as the compound, how does the CC50 [1] read?
A: 30.7 µM

Q: And the EC50 [2]?
A: > 10 µM

Q: What about the CC50 ([3]; Huh7.5.1 cells) of the same compound?
A: > 150 µM

Q: What about the “Ratio CC50/EC50” value [4] of the same compound?
A: >8.2

Q: What about the “Ratio CC50/EC50” value [6] of the same compound?
A: >7.69

Q: And the EC50 [7]?
A: 19.5 µM

Q: What about the EC50 [8] of the same compound?
A: 18.2 µM

Q: Which CC50 [1] does the source give for CCCCCCCCCCCCCCCCCCOCCOP(=O)(O)CO[C@@H](COC)Cn1cnc2c(N)nc(N)nc21 here?
A: 19.7 µM

Q: What about the EC50 [2] of the same compound?
A: 0.04 µM

Q: What about the CC50 ([3]; Huh7.5.1 cells) of the same compound?
A: > 150 µM

Q: What about the EC50 [7] of the same compound?
A: 25.8 µM

Q: What about the EC50 [8] of the same compound?
A: 25.6 µM

Q: Which CC50 [1] does the source give for CCCCCCCCCCCCCCCCOCCCOP(=O)(O)CO[C@H](COC)Cn1cnc2c(OC)nc(N)nc21 here?
A: 34.3 µM

Q: What about the EC50 [2] of the same compound?
A: > 10 µM

Q: What about the CC50 ([3]; Huh7.5.1 cells) of the same compound?
A: > 150 µM

Q: And the EC50 [7]?
A: 17.4 µM

Q: And the EC50 [8]?
A: 18.1 µM

Q: For CCCCCCCCCCCCCCCCCCOCCOP(=O)(O)CO[C@H](CO)Cn1cnc2c(N)ncnc21, which CC50 [1] is on record?
A: 0.033 µM

Q: What about the EC50 [2] of the same compound?
A: 0.0001 µM

Q: What about the CC50 ([3]; huh-7) of the same compound?
A: 35.6 µM

Q: What about the EC50 [9] of the same compound?
A: < 0.0001 µM

Q: And the EC50 [7]?
A: 1.65 µM

Q: What about the EC50 [8] of the same compound?
A: 1.55 µM

Q: What does the source list for CCCCCCCCCCCCCCCCOCCCOP(=O)([O-])COC(COCC)Cn1cnc2c(=O)[nH]c(N)nc21.[Na+] (racemic)?
A: CC50 [1]: 14.9 µM; EC50 [2]: > 10 µM; CC50 ([3]; Huh7.5.1 cells): > 150 µM; Ratio CC50/EC50 [4]: >5.88; Ratio CC50/EC50 [6]: >11.4; EC50 [7]: 13.2 µM; EC50 [8]: 25.5 µM

Q: What does the source list for CCCCCCCCCCCCCCCCOCCCOP(=O)(O)COC(COCC)Cn1cnc2c(N)ncnc21 (racemic)?
A: CC50 [1]: 23.6 µM; EC50 [2]: > 10 µM; CC50 ([3]; huh-7): 99 µM; EC50 [7]: 8.87 µM; EC50 [8]: 7.59 µM

Q: Which results are given for CCCCCCCCCCCCCCCCCCOCCOP(=O)(O)CO[C@@H](COC)Cn1cnc2c(N)ncnc21?
A: EC50 [2]: 4.8 µM; CC50 ([3]; Huh7.5.1 cells): > 150 µM; EC50 [7]: 5.33 µM; EC50 [8]: 4.65 µM

Q: Which CC50 [1] does the source give for CCCCCCCCCCCCCCCCOCCCOP(=O)(O)CO[C@H](COC)Cn1cnc2c(OC)ncnc21 here?
A: 22 µM

Q: What about the EC50 [2] of the same compound?
A: > 10 µM

Q: What about the CC50 ([3]; Huh7.5.1 cells) of the same compound?
A: > 150 µM

Q: And the EC50 [7]?
A: 12.5 µM

Q: And the EC50 [8]?
A: 8.9 µM

Q: For CCCCCCCCCCCCCCCCOCCCOP(=O)(O)CO[C@H](COC)Cn1cnc2c(N)ncnc21, which CC50 [1] is on record?
A: 32 µM

Q: What about the EC50 [2] of the same compound?
A: 0.2 µM

Q: What about the CC50 ([3]; Huh7.5.1 cells) of the same compound?
A: > 150 µM

Q: What about the EC50 [7] of the same compound?
A: 4.64 µM

Q: And the EC50 [8]?
A: 2.36 µM

Q: Which CC50 [1] does the source give for CCCCCCCCCCCCCCCCOCCCOP(=O)(O)COC(COC(C)C)Cn1cnc2c(N)ncnc21 (racemic) here?
A: 30.3 µM

Q: What about the EC50 [2] of the same compound?
A: > 10 µM

Q: And the CC50 ([3]; huh-7)?
A: 100 µM

Q: And the EC50 [7]?
A: 98.8 µM

Q: And the EC50 [8]?
A: 51.2 µM

Q: Which results are given for CCCCCCCCCCCCCCCCCCOCCOP(=O)(O)CO[C@H](COC)Cn1cnc2c(N)ncnc21?
A: EC50 [2]: 0.03 µM; EC50 [10]: 1.55 µM; CC50 ([3]; Huh7.5.1 cells): > 150 µM; EC50 [9]: 45.7 µM; EC50 [11]: > 20 µM; EC50 [7]: 2.38 µM; EC50 [8]: 1.43 µM; EC50 [12]: 18.3 µM

Q: With CCCCCCCCCCCCCCCCOCCCOP(=O)(O)CO[C@H](COC)Cn1cnc2c(N)nc(N)nc21 as the compound, how does the CC50 [1] read?
A: 22.7 µM

Q: What about the EC50 [2] of the same compound?
A: 4.6 µM

Q: And the CC50 ([3]; huh-7)?
A: 91.5 µM

Q: What about the EC50 [7] of the same compound?
A: 23.6 µM

Q: What about the EC50 [8] of the same compound?
A: 21.3 µM
